Shown are actives, neighbours in structure and some others; about 2.1% of the full set was active somewhere.
MsrA inhibitor: inhibitors of bovine MsrA | purified bovine MsrA, absorbance read-out | inhibition, % at 15.5 µM | 360,000 tested, 0.75% active | AID 651718; in the data active = inhibition above about 4.5%;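 also: 0% = vehicle wells with enzyme and 100% = reference inhibitor wells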
IMP-1 inhibitor: inhibitors of Pseudomonas aeruginosa IMP-1 metallo-beta-lactamase; purified IMP-1, nitrocefin hydrolysis, epi-absorbance fluorescence; inhibition, % at 5.6 µM; 290,000 tested, 0.45% active;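 active = inhibition above the mean plus 3 SD of all compounds in the same screening run, cut at about 4.5% in these data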;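 also: 0% = IMP-1 with DMSO and 100% = DMSO wells lacking enzyme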
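Assay system: purified IMP-1; Quantity: IMP-1 0.2 nM before substrate addition; Medium: HEPES buffer pH 7.1 with ZnSO4 and Brij 35; Incubation: 15 min enzyme–compound preincubation, then 25 min nitrocefin reaction, 25 °C; Signal: fluorescence quenching readout, ex 480/em 530 nm; Controls: DMSO with and without IMP-1; Repeats: singlicate testing.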
bovine MsrA act: bovine methionine sulfoxide reductase A activation; purified bovine MsrA, absorbance read-out; activation, % at 10.6 µM; 360,000 tested, 0.3% active; AID 602163; in the data active = activation above about 7.5%;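 also: 0% = vehicle and 100% = reference activator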
VIM-2 inh: blocks Pseudomonas aeruginosa VIM-2 metallo-beta-lactamase; purified VIM-2, nitrocefin hydrolysis, epi-absorbance fluorescence; inhibition, % at 5.6 µM; 290,000 tested, 0.89% active; AID 1527;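 active = inhibition above the mean of all tested compounds plus 3 SD, cutoff set per screening run, cut at about 7.5% in these data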;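 also: red hydrolysis product quenches plate fluorescence so inhibitors raise well fluorescence; 0% = enzyme with DMSO and 100% = DMSO without enzyme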
PKA-R1A act: activators of PKA-R1A complex | PKA-R1A dissociation, Cy5-IP20 fluorescence polarization; scaled: DMSO 0%, 113 µM cGMP 100% | activation, % at 11.4 µM | 340,000 tested, 0.083% active | AID 504707;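 active = percent activation above the mean of all tested compounds plus 3 SD, cut at about 19% in these data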;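 also: higher means more PKAc released from R1A so a rise in polarization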
PKA-R2B activ: activators of human PKA-R2B complex; P22694+P31323; PKA-R2B holoenzyme dissociation, Cy5-IP20 fluorescence polarization; R2B truncated from residue 108, S112A mutant; 0% DMSO only, 100% 113 µM cGMP; activation, % at 11.4 µM; 340,000 tested, 0.079% active;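 active = activation above a cutoff set at the mean over all compounds plus 3 SD, cut at about 18% in these data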;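 also: higher means more holoenzyme dissociation and a rise in polarization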
Target sequence (P31323 whole entry, looked up, other chains not shown, the tested form may be a part): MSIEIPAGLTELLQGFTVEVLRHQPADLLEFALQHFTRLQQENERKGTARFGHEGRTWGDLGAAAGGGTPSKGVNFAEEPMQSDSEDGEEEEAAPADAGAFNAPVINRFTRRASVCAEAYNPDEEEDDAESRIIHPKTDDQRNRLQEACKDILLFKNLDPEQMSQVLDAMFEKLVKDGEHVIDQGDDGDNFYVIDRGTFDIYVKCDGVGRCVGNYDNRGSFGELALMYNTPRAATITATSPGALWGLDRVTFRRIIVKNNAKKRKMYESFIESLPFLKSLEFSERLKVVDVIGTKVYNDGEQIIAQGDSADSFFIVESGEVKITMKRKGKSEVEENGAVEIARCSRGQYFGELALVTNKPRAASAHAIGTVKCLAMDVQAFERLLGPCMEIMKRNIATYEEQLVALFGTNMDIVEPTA
Numbers without * were called inactive; x = not tested or not shown.

SMILES | MsrA inhibitor | IMP-1 inhibitor | bovine MsrA act | VIM-2 inh | PKA-R1A act | PKA-R2B activ
Cc1cc(C)c(C#N)c(Sc2nc(C)c([N+](=O)[O-])c(C)c2C#N)n1 | 0 | x | -9 | x | x | x
C=CCn1cc(/C=C/c2cc[n+](C)cc2)c2ccccc21 | 0 | 7.8* | -8 | 10* | -6 | -7
O=c1cc(CO)oc(CN2CCCC2)c1O | 0 | 8.3* | -3 | -1 | 5 | -3
O=C(Nc1nc(=O)c2ccccc2s1)c1ccccc1 | 2 | -2 | 0 | 11* | -2 | -6
COc1ccc(/C=C/c2nc(C#N)c(NCCN(C)C)o2)cc1OC | 4 | -3 | -4 | 10* | 10 | 2
CCOC(=O)C(=CNc1ccc(NC2=NCC(C)(C)S2)cc1)C(=O)OCC | 0 | -5 | -1 | 10* | 2 | -6
CC(=O)c1ccc(-c2ccc(C(=O)N3CCN(c4ccc(F)cc4)CC3)o2)cc1 | 1 | -4 | -5 | -2 | 0 | -3
CCC(C)NC(=O)NC(=O)CSc1nnc(-c2ccccc2F)n1C1CC1 (stereo unspecified) | 0 | -4 | 0 | -2 | 12 | 8
CCOc1ccc(S(=O)(=O)N2CCCCC2)cc1NC(=O)Cc1cccs1 | -1 | x | -1 | x | -6 | -10
CCCCc1c(-c2ccc(OC)cc2)ncn1CCc1ccccc1OC | 0 | x | -1 | x | x | x
COc1ccc(C(Cl)=C(c2ccc(OC)cc2)c2ccc(OC)cc2)cc1 | 4 | 12* | -3 | 0 | -4 | -5
Cc1cc(NC(=O)CN2CCN(Cc3ccccc3)CC2)nc2c1c(=O)oc1ccccc12 | x | 0 | x | 8.3* | x | x
CCc1ccccc1NC(=O)CCS(=O)(=O)c1ccc(Br)cc1 | 0 | 34* | -1 | -2 | 8 | -3
CCN(CC(=O)NCc1ccc(F)cc1)C(=O)c1ccc(Cl)cc1 | 1 | -2 | -1 | 0 | 9 | -2
Clc1ccc(-c2nnnn2-c2ccc(Cl)c(Cl)c2)cc1Cl | 16* | -2 | -2 | -4 | -1 | 8
CCCc1nc2oc3c(NCCCN(C)C)ncnc3c2c2c1CCCC2 | 1 | -4 | -10 | 12* | x | x
C[C@@H]1CN([C@@H](C)CO)C(=O)CCCn2cc(nn2)CO[C@H]1CN(C)C(=O)c1ccncc1 | 0 | x | x | x | x | x
O=C1COc2ccc(C(=O)CSc3nnc(-c4cccs4)n3Cc3ccccc3)cc2N1 | 1 | -3 | -2 | 9.3* | 5 | 0
O=C(COC(=O)CCC(=O)c1cccs1)NC(=O)c1ccc(OC(F)F)cc1 | 1 | 4.8* | -2 | -2 | -6 | 0
CCOC(=O)C(C(=O)Cc1ccccc1)c1ccccc1 (stereo unspecified) | 0 | x | -1 | x | 5 | -1
c1ccc(CNc2ccccn2)cc1 | 1 | -2 | -1 | -3 | -7 | -9
O=C(NCc1ccccc1)C1Cc2c(-c3ccc(Cl)cc3)ccnc2O1 (stereo unspecified) | 0 | x | -2 | x | x | x
O=c1c(N2CCOCC2)nsn1Cc1ccccc1 | -1 | 6.0* | -6 | -3 | 5 | -2
CC(=O)N1CCCC(C)(C(=O)Nc2ccc3nc(C)ccc3c2)C1 (stereo unspecified) | 0 | x | -2 | x | x | x
O=C(COC(=O)CCN1C(=O)/C(=C\C=C\c2ccccc2)SC1=S)Nc1cc(F)ccc1F | 1 | 7.9* | -4 | -2 | -2 | 4
SMILES | MsrA inhibitor | IMP-1 inhibitor | bovine MsrA act | VIM-2 inh | PKA-R1A act | PKA-R2B activ
O=C(/C=C/c1cccs1)Nc1nc(-c2ccccc2)cs1 | 1 | -1 | -6 | -1 | -3 | 4
CCOc1ccc(C2=Nn3c(nnc3-c3ccccc3OC)SC2)cc1 | 0 | -3 | -1 | -2 | -6 | 3
CC(=O)Oc1ccc(/C=N\NC(=O)c2cc3c(ccc4ccccc43)o2)cc1 | 0 | 4.9* | -2 | -2 | -1 | 4
COc1cc(Br)c(-c2sc(Nc3ccccc3)n[n+]2-c2ccc(F)cc2)cc1OC | 1 | -4 | 0 | -4 | -3 | -8
Cc1cc(NS(=O)(=O)c2ccc(NC(=S)NC(=O)c3ccc(C(C)(C)C)cc3)cc2)no1 | -1 | 2 | -2 | 1 | -10 | -5
O=C(CNC(=O)c1n[nH]c2ccccc12)Nc1ccc(F)c(F)c1F | 0 | x | -2 | x | 5 | -4
CSc1nc(SCC(=O)O)c2sc3nc(-c4ccccc4)c4c(c3c2n1)CCC4 | -1 | 64* | 0 | -1 | 6 | 9
N#C/C(=C\c1ccco1)C(=O)Nc1ccc(S(N)(=O)=O)cc1 | 4 | -1 | -13 | -6 | 1 | 5

Screens (PubChem BioAssay)
